{"data": "Measured values collected from several papers", "target": "Protein kinase C theta type (PRKCQ, Homo sapiens, UniProt Q04759)"}
{"Compound": "CN(C)c1nccc(-c2cnn3ncccc23)n1", "test": "binding", "setting": "1 µM", "remaining binding [%]": 88}
{"Compound": "CCOCCn1cc(C(=O)Nc2ccc(-n3nc(-c4cccnc4)cc3C(F)(F)F)cn2)ccc1=O", "test": "cell-free assay, competition with immobilised ligand", "setting": "1 µM", "remaining binding [%]": 73}
{"Compound": "C=CC(=O)N1CCC(C(=O)NCC(=O)N2CCN(c3nc(-c4cnc(N)nc4C(F)F)nc(N4CCOCC4)n3)CC2)CC1", "test": "binding, competition with immobilised ligand", "setting": "1 µM", "remaining binding [%]": 83}
{"Compound": "c1cnn2ncc(-c3ccnc(N4CCC45COC5)n3)c2c1", "test": "binding", "setting": "1 µM", "remaining binding [%]": 86}
{"Compound": "O=C(NCCCN1CCOCC1)c1ccc(Nc2nccc(-c3cc4ccccc4s3)n2)cc1", "test": "binding, competition with immobilised ligand", "setting": "1 µM", "remaining binding [%]": 100}
{"Compound": "c1cncc(-c2cccc(Nc3nccc(NC4CCCCC4)n3)c2)c1", "test": "binding, competition with immobilised ligand", "setting": "10 µM", "remaining binding [%]": 8.3}
{"Compound": "O=C(NCCCN1CCOCC1)c1ccc(Nc2ncc(Cl)c(-c3ccc(Cl)s3)n2)cc1", "test": "binding, competition with immobilised ligand", "setting": "1 µM", "remaining binding [%]": 100}
{"Compound": "C[C@@H]1CN(c2cc(-c3nn(C)c4ccc(OC5(C)CC5)cc34)ncn2)C[C@H](C)O1", "test": "cell-free assay, competition with immobilised ligand", "setting": "1 µM", "remaining binding [%]": 91}
{"Compound": "O=C(Nc1c[nH]nc1C(=O)NC1CCNCC1)c1cc(F)cc(F)c1", "test": "binding, competition with immobilised ligand", "setting": "1 µM", "remaining binding [%]": 100}
{"Compound": "Nc1ncc2c(n1)-c1c([nH]c3ccc(C#CC4CC4)cc13)CCCC2", "test": "binding, competition with immobilised ligand", "setting": "1 µM", "remaining binding [%]": 98}
{"Compound": "CC1CCCN1c1nccc(-c2cnn3ncccc23)n1 (stereo not shown)", "test": "binding", "setting": "1 µM", "remaining binding [%]": 100}
{"Compound": "C[C@@H](c1ccc(-n2cnc3c(N)ncnc32)cc1)N1CCc2nn(C)c(Cc3ccccc3)c2C1=O", "test": "binding, competition with immobilised ligand", "setting": "0.1 µM", "remaining binding [%]": 100}
{"Compound": "Cc1c(NC(=O)c2cc(C(N)=O)nc3cc(F)ccc23)c(C(F)(F)F)nn1Cc1ccc(C#N)cc1", "test": "cell-free assay, competition with immobilised ligand", "setting": "1 µM", "remaining binding [%]": 80}
{"Compound": "N[C@H]1CCN(c2nccc(-c3cnn4ncccc34)n2)C1", "test": "binding", "setting": "1 µM", "remaining binding [%]": 74}
{"Compound": "Nc1c(C(=O)NCc2ccc(C(=O)NCCCC3CCCCC3)cc2)cnn1-c1ccccc1", "test": "cell-free assay, competition with immobilised ligand", "setting": "0.1 µM", "remaining binding [%]": 100}
{"Compound": "CCN1CCN(Cc2ccc(C(=O)Nc3ccc(C)c(Oc4ccc5c(c4)CC(=O)N5)c3)cc2C(F)(F)F)CC1", "test": "binding, competition with immobilised ligand", "setting": "1 µM", "remaining binding [%]": 100}
{"Compound": "C[C@@H]1CCN(c2nccc(-c3cnn4ncccc34)n2)C1", "test": "binding", "setting": "1 µM", "remaining binding [%]": 67}
{"Compound": "COc1cnc(Nc2cccc(S(N)(=O)=O)c2)nc1N1CCN(c2ccccc2)CC1", "test": "binding, competition with immobilised ligand", "setting": "1 µM", "remaining binding [%]": 94}
{"Compound": "O=C(Nc1ccc(Oc2ccc(F)cc2)cc1)N1CCc2ncccc2[C@H]1c1ccc(F)cc1", "test": "cell-free assay, competition with immobilised ligand", "setting": "1 µM", "remaining binding [%]": 95}
{"Compound": "CN(C)c1ncc(F)c(-c2cnn3ncccc23)n1", "test": "binding", "setting": "1 µM", "remaining binding [%]": 100}
{"Compound": "CN(C)CC#Cc1ccc(OCCCc2sc(N3CCc4cccc(C(=O)Nc5nc6ccccc6s5)c4C3)nc2C(=O)O)c(F)c1", "test": "cell-free assay, competition with immobilised ligand", "setting": "1 µM", "remaining binding [%]": 92}
{"Compound": "Cc1cnc(Nc2ccc(C(=O)N3CCC(N4CCCC4)CC3)cc2)nc1-c1cc2ccccc2s1", "test": "binding, competition with immobilised ligand", "setting": "1 µM", "remaining binding [%]": 27}
